# Laboratory results reported in paper PMC8569940 (European journal of medicinal chemistry, 2020).
# Experiments:
# Kunming mice = assay: Acute toxicity study, single intraperitoneal dose; format: in vivo
# Summary of the method: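 Kunming mice, four groups of 8 (half male, half female), each given one intraperitoneal injection of test compound at 10, 20 or 40 mg/kg or vehicle. Mortality and clinical signs in eyes, skin and fur recorded. Body weights measured daily after treatment. Mice dissected to check for ascites and liver volume.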
# JAK2 = JAK2 (Homo sapiens, UniProt O60674); assay: Enzyme inhibition JAK2; format: biochemical
# MAPK10 = MAPK10 (Homo sapiens, UniProt P53779); assay: Enzyme inhibition MAPK10; format: biochemical; conditions: tested at 100 μM
# AURKA = target: T1, AURKA (Homo sapiens, UniProt O14965); assay: Enzyme inhibition AURKA; format: biochemical; conditions: tested at 100 μM
# T1 sequence (O14965 1-403): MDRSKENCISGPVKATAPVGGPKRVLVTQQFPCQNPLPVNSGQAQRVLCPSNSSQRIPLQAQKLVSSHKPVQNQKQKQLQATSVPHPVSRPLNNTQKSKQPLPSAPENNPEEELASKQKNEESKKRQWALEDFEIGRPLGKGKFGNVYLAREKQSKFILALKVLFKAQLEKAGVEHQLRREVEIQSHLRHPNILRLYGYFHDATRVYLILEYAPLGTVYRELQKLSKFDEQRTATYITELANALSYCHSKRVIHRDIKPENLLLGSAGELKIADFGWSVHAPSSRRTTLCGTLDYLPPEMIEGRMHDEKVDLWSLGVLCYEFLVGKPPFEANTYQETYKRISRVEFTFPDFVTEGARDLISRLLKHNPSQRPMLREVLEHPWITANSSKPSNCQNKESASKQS
# 4T1 tumor = assay: In vivo antitumor effect, orthotopic 4T1 tumor-bearing mice; conditions: 2 mg/kg, in comparison with the control group
# MDA-MB-231 cells = assay: Apoptosis detection assay; format: cell-based, human
# Summary of the method: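 MDA-MB-231 cells seeded at 5 × 10^5 cells/mL in six-well plates. Treated with test compound at different concentrations for 24 h (48 h per results text); combretastatin A4 as positive control. Cells trypsinised, washed twice in cold PBS, resuspended in binding buffer, then stained with annexin V-FITC 15 min at room temperature. PI added for a further 15 min in the dark. Read by flow cytometry.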
# [1] = female mice, highest dose group (40 mg/kg)
# Sequence of JAK2 (O60674 whole entry): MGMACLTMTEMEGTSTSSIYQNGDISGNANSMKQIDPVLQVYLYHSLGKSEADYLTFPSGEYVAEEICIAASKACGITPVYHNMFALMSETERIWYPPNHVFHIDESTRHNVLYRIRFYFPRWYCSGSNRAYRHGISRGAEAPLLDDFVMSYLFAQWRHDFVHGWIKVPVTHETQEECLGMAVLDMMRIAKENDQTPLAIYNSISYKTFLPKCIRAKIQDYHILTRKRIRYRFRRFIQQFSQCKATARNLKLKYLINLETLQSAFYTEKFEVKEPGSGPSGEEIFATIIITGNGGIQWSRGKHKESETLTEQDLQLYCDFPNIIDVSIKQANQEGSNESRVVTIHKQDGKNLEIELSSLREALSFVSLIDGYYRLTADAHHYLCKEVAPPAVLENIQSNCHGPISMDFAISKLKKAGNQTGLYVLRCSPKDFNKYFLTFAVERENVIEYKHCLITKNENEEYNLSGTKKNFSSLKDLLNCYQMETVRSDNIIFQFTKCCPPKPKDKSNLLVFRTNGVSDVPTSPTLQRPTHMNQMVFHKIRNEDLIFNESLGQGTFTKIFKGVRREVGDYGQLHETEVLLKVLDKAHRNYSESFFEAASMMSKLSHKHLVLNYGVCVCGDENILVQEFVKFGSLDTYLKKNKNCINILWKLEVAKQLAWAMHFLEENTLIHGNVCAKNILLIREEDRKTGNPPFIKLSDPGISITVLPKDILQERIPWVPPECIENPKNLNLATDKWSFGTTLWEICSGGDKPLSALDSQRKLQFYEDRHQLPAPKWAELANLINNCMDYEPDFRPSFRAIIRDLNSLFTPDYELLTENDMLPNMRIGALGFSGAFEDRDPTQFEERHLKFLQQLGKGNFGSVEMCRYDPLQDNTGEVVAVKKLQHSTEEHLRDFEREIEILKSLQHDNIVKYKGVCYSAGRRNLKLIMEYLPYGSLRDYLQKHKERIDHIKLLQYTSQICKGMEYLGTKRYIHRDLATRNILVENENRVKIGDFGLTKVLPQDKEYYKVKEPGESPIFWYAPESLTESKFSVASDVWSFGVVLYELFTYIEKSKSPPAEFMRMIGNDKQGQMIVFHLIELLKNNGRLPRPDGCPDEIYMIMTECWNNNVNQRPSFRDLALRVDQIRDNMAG
# Sequence of MAPK10 (P53779 whole entry): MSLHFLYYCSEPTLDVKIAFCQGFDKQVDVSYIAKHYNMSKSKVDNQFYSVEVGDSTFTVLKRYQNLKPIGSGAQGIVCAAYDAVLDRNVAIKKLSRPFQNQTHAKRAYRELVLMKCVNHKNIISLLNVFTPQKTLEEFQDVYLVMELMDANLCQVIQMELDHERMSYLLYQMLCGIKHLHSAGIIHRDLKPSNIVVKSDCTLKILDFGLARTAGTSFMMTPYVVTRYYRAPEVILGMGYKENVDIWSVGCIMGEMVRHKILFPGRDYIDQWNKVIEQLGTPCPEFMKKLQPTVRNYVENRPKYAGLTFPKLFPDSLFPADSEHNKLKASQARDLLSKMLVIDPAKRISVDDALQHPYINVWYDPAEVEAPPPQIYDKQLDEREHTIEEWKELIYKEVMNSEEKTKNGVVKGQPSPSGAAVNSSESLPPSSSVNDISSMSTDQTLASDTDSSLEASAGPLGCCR
smiles,measurement,setting,value
"O=C1C=CC2(C=C1)OCC(=O)N2c1nc(-c2cccc3ccccc23)nn1-c1ccccc1 [Compound 6a, 4-(3-(Naphthalen-1-yl)-1-phenyl-1H-1,2,4-triazol-5-yl)-1-oxa-4-azaspiro[4.5] deca-6,9-diene-3,8-dione]",toxicity to the major organ in mice,Kunming mice; 20 mg/kg,no apparent toxicity
same,"clinical signs in the eyes, skin, and fur",Kunming mice; 40 mg/kg,no remarkable clinical signs
same,ascites at dissection,Kunming mice; [1],Ascites were detected
same,liver volume at dissection,Kunming mice; [1],decreased liver volume
same,gain of bodyweight,Kunming mice; highest dose group (40 mg/kg),lower than the other three groups
same,mortality,"Kunming mice; single dose 10, 20, 40 mg/kg i.p.",No mortality occurred
same,inhibition on the Janus kinases 2,JAK2,weak inhibition
same,IC50,"JAK2; Inhibitory effect (IC50) JAK2 Repeat 1, Repeat 1",41.3 µM
same,IC50,"JAK2; Inhibitory effect (IC50) JAK2 Repeat 2, Repeat 2",76.6 µM
same,effect on MAPK10,MAPK10,did not have any significant effect
same,effect on AURKA,AURKA,did not have any significant effect
same,size of the spleen and liver,4T1 tumor,enlarged
same,early and late apoptosis,"MDA-MB-231 cells; MDA-MB-231, 1 μM",induced both early and late apoptosis
same,induction of cell apoptosis,"MDA-MB-231 cells; MDA-MB-231, 48 h of treatment",induce cell apoptosis in a dose-dependent manner
